Test results taken from ChEMBL document CHEMBL4028864 (J Med Chem, 2017).

What was measured:
[1] = Clearance in Wistar rat at 1 mg/kg, iv by LC-MS/MS analysis; assay type: ADME, organism-based; conditions: in vivo
Procedure, shortened: (§1)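 Wistar rats given a single 1 mg/kg iv dose. Plasma concentration–time profiles were plotted as mean ± SEM and sampled through 24 h postdose. Values were taken from the iv profile.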

[2] = Volume of distribution at steady state in Wistar rat at 1 mg/kg, iv by LC-MS/MS analysis; assay type: ADME, organism-based; conditions: in vivo, read-out: Vdss; procedure, shortened: as §1
[3] = system: Plasma; assay: Drug uptake in Wistar rat plasma at 5 mg/kg, po administered via gavage or 1 mg/kg, iv up to 2 hrs by LC-MS/MS analysis; assay type: ADME, organism-based; conditions: in vivo
Procedure, shortened: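 Wistar rats dosed once at 5 mg/kg po or 1 mg/kg iv. Plasma levels were followed as mean ± SEM over 24 h postdose and checked against the limit of quantitation at each time point.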

[4] = Tmax in Wistar rat at 5 mg/kg, po administered via gavage by LC-MS/MS analysis; assay type: ADME, organism-based; conditions: in vivo
Procedure, shortened: (§2)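 Wistar rats given a single 5 mg/kg oral dose. Plasma concentration–time profiles were plotted as mean ± SEM and sampled through 24 h postdose.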

[5] = molecular target: Histone deacetylase 4 (Homo sapiens) (UniProt P56524); assay: Inhibition of N-terminal GST tagged/C-terminal His tagged human recombinant HDAC4 (627 to 1084 residues) expressed in Baculovirus infected insect cells in presence of ATP; conditions: concentration not given here
Procedure, shortened: (§3)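 HDAC enzyme inhibition was run by a contract laboratory.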

[6] = Thermodynamic aqueous solubility of the compound at pH 7.4 after 24 hrs by UV absorbance based assay; assay type: physicochemical; conditions: read-out: Therm_solubility
Procedure, shortened: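 A 20 mM DMSO stock was diluted 1:100 into pH 7.4 PBS, then shaken at 250 rpm for 3 or 24 h at 22.5 ± 2.5 °C. The mixture was filtered and the filtrate diluted with acetonitrile/universal buffer. Absorbance was read at 310 nm against a 6.25–200 μM calibration curve, in triplicate.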

[7] = system: PC-3; assay: cells; assay type: functional, cell-based; conditions: Homo sapiens, PC-3, 72 h
[8] = Terminal half life in Wistar rat at 1 mg/kg, iv by LC-MS/MS analysis; assay type: ADME, organism-based; conditions: in vivo, read-out: beta t1/2 (converted); procedure, shortened: as §1
[9] = system: MDA-MB-231; assay: cells; assay type: functional, cell-based; conditions: Homo sapiens, MDA-MB-231, 72 h
[10] = AUC (0 to infinity) in Wistar rat at 1 mg/kg, iv by LC-MS/MS analysis; assay type: ADME, organism-based; design: dose 1 mg/kg, time infinity, route intravenous; conditions: in vivo; procedure, shortened: as §1
[11] = Terminal half life in Wistar rat at 5 mg/kg, po administered via gavage by LC-MS/MS analysis; assay type: ADME, organism-based; conditions: in vivo, read-out: beta t1/2 (converted); procedure, shortened: as §2
[12] = system: HCT-116; assay: Antiproliferative activity against human HCT116 cells after 72 hrs by MTT assay; assay type: functional, cell-based; conditions: HCT-116, 72 h
[13] = system: Jurkat; assay: cells; assay type: functional, cell-based; conditions: Homo sapiens
[14] = system: KMS-12-BM; assay: Induction of apoptosis in human KMS-12-BM cells assessed as increase in cleaved PARP level at 1 to 6 uM after 24 hrs by immunoblotting analysis; assay type: functional, cell-based
Procedure, shortened: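 KMS-12-BM and MOLM-14 cells were treated for 24 h and then lysed. Cleaved PARP was detected by immunoblotting.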

[15] = molecular target: Tyrosine-protein kinase JAK1 (Homo sapiens, UniProt P23458); assay: Inhibition of human JAK1 using poly[Glu:Tyr] as substrate in presence of [gamma-33P]-ATP
Procedure, shortened: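 Kinase inhibition was tested by radiometric "Hotspot" profiling at a contract laboratory with 10 μM ATP.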

[16] = system: MOLM-14; assay: cells; assay type: functional, cell-based; conditions: Homo sapiens, MOLM-14, 48 h
[17] = system: TAMH; assay: cells; assay type: ADME, cell-based; conditions: Mus musculus, 24 h
[18] = molecular target: Histone deacetylase 1 (Homo sapiens, UniProt Q13547); assay: Inhibition of C-terminal FLAG His tagged full length human recombinant HDAC1 (1 to 482 residues) expressed in baculovirus infected sf21 cells using RHKKAc as substrate in presence of ATP
[19] = system: HEL 92.1.7; assay: cells; assay type: functional, cell-based; conditions: Homo sapiens, HEL 92.1.7, 36 h
[20] = molecular target: Histone deacetylase 5 (Homo sapiens, UniProt Q9UQL6); assay: Inhibition of C-terminal His tagged human recombinant HDAC5 (657 to 1123 residues) expressed in Baculovirus infected insect cells in presence of ATP; procedure, shortened: as §3
[21] = molecular target: T1, Tyrosine-protein kinase JAK2 (Homo sapiens, UniProt O60674); assay: Inhibition of human JAK2 using poly[Glu:Tyr] as substrate in presence of [gamma-33P]-ATP
[22] = cells; assay type: functional, cell-based; conditions: Homo sapiens, XG6, 48 h
[23] = molecular target: T1, Tyrosine-protein kinase JAK2; assay: Inhibition of wild type human JAK2 (A829 to G1132 residues) expressed in mammalian cells assessed as residual activity at 1 uM by KINOMEscan assay relative to control; assay type: cell-based

T1 sequence (O60674 whole entry): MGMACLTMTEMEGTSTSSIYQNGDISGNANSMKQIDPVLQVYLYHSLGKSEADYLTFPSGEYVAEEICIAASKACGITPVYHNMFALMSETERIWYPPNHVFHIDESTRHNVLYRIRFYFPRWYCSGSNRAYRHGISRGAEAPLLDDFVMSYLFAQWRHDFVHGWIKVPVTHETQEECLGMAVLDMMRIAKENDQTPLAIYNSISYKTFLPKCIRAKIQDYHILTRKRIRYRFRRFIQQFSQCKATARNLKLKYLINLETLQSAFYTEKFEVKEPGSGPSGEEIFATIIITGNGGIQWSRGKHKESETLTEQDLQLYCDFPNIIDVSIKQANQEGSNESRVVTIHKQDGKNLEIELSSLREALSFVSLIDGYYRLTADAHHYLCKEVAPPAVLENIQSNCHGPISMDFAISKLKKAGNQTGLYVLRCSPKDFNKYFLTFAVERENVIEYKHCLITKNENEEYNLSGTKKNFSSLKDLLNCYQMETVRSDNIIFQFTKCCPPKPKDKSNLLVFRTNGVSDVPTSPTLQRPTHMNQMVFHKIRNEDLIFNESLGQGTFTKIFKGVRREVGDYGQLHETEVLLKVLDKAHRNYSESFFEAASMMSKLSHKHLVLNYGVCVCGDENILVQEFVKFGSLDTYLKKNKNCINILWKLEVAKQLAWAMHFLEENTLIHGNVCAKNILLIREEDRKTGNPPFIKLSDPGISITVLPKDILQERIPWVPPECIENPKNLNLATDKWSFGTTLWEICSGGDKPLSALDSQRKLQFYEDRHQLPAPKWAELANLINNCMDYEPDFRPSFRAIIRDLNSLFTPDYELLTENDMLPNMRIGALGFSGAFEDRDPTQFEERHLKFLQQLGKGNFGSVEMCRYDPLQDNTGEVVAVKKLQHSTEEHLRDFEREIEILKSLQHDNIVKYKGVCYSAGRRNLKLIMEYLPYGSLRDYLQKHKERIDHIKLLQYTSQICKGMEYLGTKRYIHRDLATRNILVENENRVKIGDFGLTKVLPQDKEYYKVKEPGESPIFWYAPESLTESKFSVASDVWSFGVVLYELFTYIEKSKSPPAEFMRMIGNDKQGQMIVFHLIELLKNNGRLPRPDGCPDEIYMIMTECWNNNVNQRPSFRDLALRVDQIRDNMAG
Sequence of Histone deacetylase 5 (Q9UQL6 whole entry, the tested form may be a part): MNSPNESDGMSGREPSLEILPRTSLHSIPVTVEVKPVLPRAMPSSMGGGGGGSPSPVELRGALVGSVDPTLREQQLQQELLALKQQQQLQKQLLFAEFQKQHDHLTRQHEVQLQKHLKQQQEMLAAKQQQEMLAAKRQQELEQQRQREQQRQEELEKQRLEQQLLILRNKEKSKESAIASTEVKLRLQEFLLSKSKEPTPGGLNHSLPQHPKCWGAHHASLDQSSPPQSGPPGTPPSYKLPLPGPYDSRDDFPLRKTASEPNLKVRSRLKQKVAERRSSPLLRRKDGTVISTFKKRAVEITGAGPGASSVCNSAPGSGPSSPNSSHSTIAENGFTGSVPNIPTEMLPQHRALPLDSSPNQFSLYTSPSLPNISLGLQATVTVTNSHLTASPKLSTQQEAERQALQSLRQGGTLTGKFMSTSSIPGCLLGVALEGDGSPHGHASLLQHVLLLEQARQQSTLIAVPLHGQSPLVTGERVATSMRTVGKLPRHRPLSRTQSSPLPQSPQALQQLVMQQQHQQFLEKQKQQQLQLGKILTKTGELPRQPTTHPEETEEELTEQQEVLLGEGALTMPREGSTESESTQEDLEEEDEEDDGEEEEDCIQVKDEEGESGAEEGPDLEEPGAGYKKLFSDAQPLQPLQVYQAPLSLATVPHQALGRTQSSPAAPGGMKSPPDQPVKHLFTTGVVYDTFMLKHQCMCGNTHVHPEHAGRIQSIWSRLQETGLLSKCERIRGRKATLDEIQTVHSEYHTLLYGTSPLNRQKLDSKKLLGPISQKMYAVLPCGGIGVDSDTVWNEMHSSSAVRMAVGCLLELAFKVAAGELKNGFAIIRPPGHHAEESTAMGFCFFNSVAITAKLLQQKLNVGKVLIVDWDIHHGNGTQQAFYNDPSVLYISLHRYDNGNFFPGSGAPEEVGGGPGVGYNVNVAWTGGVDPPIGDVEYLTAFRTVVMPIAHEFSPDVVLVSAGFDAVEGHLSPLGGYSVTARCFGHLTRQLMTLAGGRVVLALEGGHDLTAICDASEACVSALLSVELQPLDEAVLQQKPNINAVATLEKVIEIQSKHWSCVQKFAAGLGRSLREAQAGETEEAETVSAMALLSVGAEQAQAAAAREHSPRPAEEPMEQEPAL
Sequence of Tyrosine-protein kinase JAK1 (P23458 whole entry): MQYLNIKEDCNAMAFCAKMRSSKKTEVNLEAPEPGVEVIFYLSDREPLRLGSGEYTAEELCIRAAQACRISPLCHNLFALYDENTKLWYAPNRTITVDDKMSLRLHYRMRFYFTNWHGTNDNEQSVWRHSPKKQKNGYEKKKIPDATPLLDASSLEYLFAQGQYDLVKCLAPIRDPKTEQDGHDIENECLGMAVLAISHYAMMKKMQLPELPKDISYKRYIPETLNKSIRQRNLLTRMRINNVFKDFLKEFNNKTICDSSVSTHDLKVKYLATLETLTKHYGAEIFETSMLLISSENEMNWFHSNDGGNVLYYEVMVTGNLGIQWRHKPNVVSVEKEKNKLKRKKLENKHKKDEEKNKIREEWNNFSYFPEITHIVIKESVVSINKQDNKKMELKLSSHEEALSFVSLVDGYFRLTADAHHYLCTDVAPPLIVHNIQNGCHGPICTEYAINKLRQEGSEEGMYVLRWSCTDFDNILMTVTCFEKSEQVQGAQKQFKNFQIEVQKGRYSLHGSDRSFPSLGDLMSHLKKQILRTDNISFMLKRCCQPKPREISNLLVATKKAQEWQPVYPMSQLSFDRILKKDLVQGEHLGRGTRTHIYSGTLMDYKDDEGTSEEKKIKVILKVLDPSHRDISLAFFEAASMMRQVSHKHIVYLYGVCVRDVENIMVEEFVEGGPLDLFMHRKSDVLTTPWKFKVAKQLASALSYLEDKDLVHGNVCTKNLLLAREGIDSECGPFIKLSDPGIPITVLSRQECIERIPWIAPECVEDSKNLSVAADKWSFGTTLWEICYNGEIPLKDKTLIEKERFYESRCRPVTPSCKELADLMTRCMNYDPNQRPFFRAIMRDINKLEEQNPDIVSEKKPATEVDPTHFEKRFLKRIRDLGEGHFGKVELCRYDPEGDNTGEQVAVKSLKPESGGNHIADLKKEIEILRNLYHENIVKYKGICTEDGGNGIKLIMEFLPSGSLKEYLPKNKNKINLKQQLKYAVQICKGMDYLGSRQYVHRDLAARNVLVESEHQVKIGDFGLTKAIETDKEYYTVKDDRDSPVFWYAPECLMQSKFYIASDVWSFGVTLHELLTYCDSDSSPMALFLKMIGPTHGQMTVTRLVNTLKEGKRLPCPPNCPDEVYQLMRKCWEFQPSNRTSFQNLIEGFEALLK
Sequence of Histone deacetylase 4 (Homo sapiens) (P56524 whole entry, the tested form may be a part): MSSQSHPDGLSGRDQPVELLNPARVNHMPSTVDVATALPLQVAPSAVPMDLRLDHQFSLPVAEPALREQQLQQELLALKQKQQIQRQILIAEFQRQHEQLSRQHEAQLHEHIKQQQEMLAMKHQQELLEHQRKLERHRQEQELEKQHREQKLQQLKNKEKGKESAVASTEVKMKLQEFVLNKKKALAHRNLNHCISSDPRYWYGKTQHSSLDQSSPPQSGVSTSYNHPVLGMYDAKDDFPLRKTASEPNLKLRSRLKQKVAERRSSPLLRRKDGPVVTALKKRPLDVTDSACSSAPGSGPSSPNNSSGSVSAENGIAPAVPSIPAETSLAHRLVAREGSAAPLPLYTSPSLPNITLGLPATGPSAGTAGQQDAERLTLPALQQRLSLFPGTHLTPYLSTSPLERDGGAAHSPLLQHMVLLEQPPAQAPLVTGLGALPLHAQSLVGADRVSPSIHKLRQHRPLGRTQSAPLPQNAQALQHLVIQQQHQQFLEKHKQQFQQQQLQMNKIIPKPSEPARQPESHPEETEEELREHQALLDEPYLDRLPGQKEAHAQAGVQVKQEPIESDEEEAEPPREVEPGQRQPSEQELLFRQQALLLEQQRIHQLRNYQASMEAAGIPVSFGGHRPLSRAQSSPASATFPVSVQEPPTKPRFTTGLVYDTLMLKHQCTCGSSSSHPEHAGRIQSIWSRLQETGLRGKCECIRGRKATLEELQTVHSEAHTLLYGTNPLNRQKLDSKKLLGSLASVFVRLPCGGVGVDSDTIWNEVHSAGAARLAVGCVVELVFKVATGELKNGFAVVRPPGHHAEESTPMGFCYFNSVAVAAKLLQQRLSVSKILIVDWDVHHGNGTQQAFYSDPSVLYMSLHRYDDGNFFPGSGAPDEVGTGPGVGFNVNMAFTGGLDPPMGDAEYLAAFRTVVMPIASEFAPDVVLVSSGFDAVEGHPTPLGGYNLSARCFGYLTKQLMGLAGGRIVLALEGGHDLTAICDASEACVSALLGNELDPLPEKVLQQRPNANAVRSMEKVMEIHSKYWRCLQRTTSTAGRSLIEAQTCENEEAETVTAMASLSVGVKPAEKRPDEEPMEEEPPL
Sequence of Histone deacetylase 1 (Q13547 whole entry, the tested form may be a part): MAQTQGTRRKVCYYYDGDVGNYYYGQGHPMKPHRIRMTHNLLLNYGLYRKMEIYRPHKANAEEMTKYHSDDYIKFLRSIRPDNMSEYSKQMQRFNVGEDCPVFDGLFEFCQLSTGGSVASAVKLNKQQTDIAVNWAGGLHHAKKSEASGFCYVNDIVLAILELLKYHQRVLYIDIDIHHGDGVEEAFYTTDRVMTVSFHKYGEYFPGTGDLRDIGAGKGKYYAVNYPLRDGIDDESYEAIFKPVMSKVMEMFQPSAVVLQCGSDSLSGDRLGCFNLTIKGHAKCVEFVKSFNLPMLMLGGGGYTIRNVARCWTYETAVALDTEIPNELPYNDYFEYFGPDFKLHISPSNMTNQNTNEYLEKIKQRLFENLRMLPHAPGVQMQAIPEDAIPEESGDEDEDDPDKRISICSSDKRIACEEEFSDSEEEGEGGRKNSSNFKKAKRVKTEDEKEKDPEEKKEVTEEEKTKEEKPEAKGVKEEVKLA

- clearance [1]: 95.1 mL/min/kg
- Vd [2]: 1.49 L/kg
- Drug uptake [3]: Active
- Tmax [4]: 4.98 min
- inhibition [5]: 23%
- solubility thermodynamic at 24 h [6]: > 73 µg/mL
- IC50 [7]: 2410 nM
- half-life [8]: 21 min
- IC50 [9]: 790 nM
- AUC(0-inf) [10]: 175 ng·h/mL
- half-life [11]: 34.8 min
- IC50 [12]: 2320 nM
- IC50 [13]: 470 nM
- IC50 [15]: 17 nM
- IC50 [16]: 740 nM
- IC50 [17]: 4.63 µM
- IC50 [18]: 6.9 nM
- IC50 [19]: 1330 nM
- IC50 [20]: 10.5 µM
- IC50 [21]: 75 nM
- IC50 [22]: 2010 nM
- Activity [23]: 0%
SMILES: O=C(CCCCCCn1cc(-c2ncnc3[nH]ccc23)cn1)NO
- Activity [14]: Dose-dependent effect
